MIC, Activity and CD50 data for four compounds are collected here from ChEMBL document CHEMBL3244289, “Synthesis and antibacterial activity of 2'-substituted chelocardin analogues” (1979).

Calls of active or inactive are those of the source. The rule behind the calls is not given here.

Assay [1] has as its system Staphylococcus aureus. In words: Antibacterial activity against Staphylococcus aureus 45 by two-fold agar dilution method. It is filed as functional. The method in brief:
(§1)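 MIC determined by twofold serial dilution in brain-heart infusion agar. Values are reported in µg/mL.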

In assay [2] the test system is Staphylococcus aureus. In words: Antibacterial activity against Staphylococcus aureus Smith by two-fold agar dilution method. The assay is classed as functional. An outline of the steps:
as §1
Background: In agar dilution the substance is mixed into plates at graded concentrations.

The test system of assay [3] is Streptococcus pyogenes. The experiment in a line: Antibacterial activity against Streptococcus pyogenes C-203 by two-fold agar dilution method. It is filed as functional. The method in brief: as §1
In assay [4] the test system is Enterococcus. The experiment in a line: Antibacterial activity against Enterococcus 89 by two-fold agar dilution method. It is filed as functional. An outline of the steps:
as §1

Assay [5] has as its system Escherichia coli. In words: Antibacterial activity against Escherichia coli Juhl by two-fold agar dilution method. The assay is classed as functional. The method in brief: as §1
Assay [6] deals with Klebsiella pneumoniae. In words: Antibacterial activity against Klebsiella pneumoniae 8045 by two-fold agar dilution method. It is filed as functional. The method in brief:
as §1

For assay [7], the system named is Pasteurella multocida. In words: Antibacterial activity against Pasteurella multocida 10544 by two-fold agar dilution method. The assay is classed as functional. The method in brief:
as §1

Assay [8] has as its system Proteus vulgaris. In words: Antibacterial activity against Proteus vulgaris by two-fold agar dilution method. It is filed as functional. The method in brief:
as §1

The test system of assay [9] is Proteus mirabilis. The experiment in a line: Antibacterial activity against Proteus mirabilis by two-fold agar dilution method. It is filed as functional. The method in brief:
as §1

In assay [10] the test system is Salmonella typhi. The experiment in a line: Antibacterial activity against Salmonella typhi by two-fold agar dilution method. The assay is classed as functional, Salmonella enterica subsp. enterica serovar Typhi. The following applies: Salmonella enterica. An outline of the steps:
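MIC in µg/mL by twofold serial agar dilution on brain-heart infusion agar.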

Assay [11] relates to Pseudomonas aeruginosa. The experiment in a line: Antibacterial activity against Pseudomonas aeruginosa by two-fold agar dilution method. The assay is classed as functional, organism-based. An outline of the steps: as §1
The subject of assay [12] is Proteus mirabilis. In words: Antibacterial activity against Proteus mirabilis infected in po dosed mouse assessed as protection against bacterial infection. It is filed as functional. The method in brief: (§2)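 Mice were challenged intraperitoneally with Proteus mirabilis, and compound was given by the line's route (oral or subcutaneous). The CD50 is the total dose in mg/kg that protects 50% of challenged mice.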

The test system of assay [13] is Proteus mirabilis. The experiment in a line: Antibacterial activity against Proteus mirabilis infected in sc dosed mouse assessed as protection against bacterial infection. It is filed as functional. The method in brief:
as §2

On to `CC(=O)N/N=C(\C)C1=C(O)[C@H](N)[C@@H]2Cc3c(c(O)c4c(O)c(C)ccc4c3C)C(=O)[C@]2(O)C1=O.Cl`, for which the MIC (usually the lowest concentration found to suppress growth) in assay [1] is 12.5 µg/mL; in [2] it was 12.5 µg/mL; in assay [3] it was 6.2 µg/mL; in [4], 12.5 µg/mL; in [5], 12.5 µg/mL; in assay [6], 6.2 µg/mL. The minimal inhibitory concentration (MIC) in assay [7] amounted to 0.78 µg/mL; in [8], 6.2 µg/mL; in assay [9] it was 6.2 µg/mL; in [10], 6.2 µg/mL. Besides, the result in [11] was inactive. Further, the results for the CD50 in assay [12] and in assay [13] were 50 mg/kg and 25 mg/kg, respectively.
Turning to `C/C(=N\N1CCN(CCO)CC1)C1=C(O)[C@H](N)[C@@H]2Cc3c(c(O)c4c(O)c(C)ccc4c3C)C(=O)[C@]2(O)C1=O.Cl`, the MIC in [1] stood at 12.5 µg/mL; in assay [2], 6.2 µg/mL; in assay [3] it was 3.1 µg/mL; in [4], 6.2 µg/mL; in assay [5], 6.2 µg/mL; in assay [6], 1.56 µg/mL. For the same compound, the MIC in [7] came to 0.39 µg/mL; in [8] it was 3.1 µg/mL; in assay [9], 3.1 µg/mL; in [10] it was 1.56 µg/mL. For the same compound, the result in assay [11] was inactive. For the same compound, the CD50 in [12] was found to be 100 mg/kg; in assay [13], 25 mg/kg.
`C/C(=N\c1ccc(S(N)(=O)=O)cc1)C1=C(O)[C@H](N)[C@@H]2Cc3c(c(O)c4c(O)c(C)ccc4c3C)C(=O)[C@]2(O)C1=O.Cl`: the MIC was 6.2 µg/mL in assay [1]; 3.1 µg/mL in [2]; 3.1 µg/mL in assay [3]; 6.2 µg/mL in assay [4]; 6.2 µg/mL in [5]; 1.56 µg/mL in assay [6]. In addition, the MIC was found to be 0.2 µg/mL in assay [7], 1.56 µg/mL in [8], 3.1 µg/mL in [9] and 0.7 µg/mL in assay [10]. For the same compound, the result in assay [11] was inactive. Also, the CD50 in assay [12] was under 25 mg/kg; in [13], 6.25 mg/kg.
Turning to `CC(=O)NS(=O)(=O)c1ccc(/N=C(\C)C2=C(O)[C@H](N)[C@@H]3Cc4c(c(O)c5c(O)c(C)ccc5c4C)C(=O)[C@]3(O)C2=O)cc1.Cl`, the minimum inhibitory concentration (MIC) worked out at 6.2 µg/mL in assay [1]; 3.1 µg/mL in assay [2]; 3.1 µg/mL in [3]; 12.5 µg/mL in assay [4]; 6.2 µg/mL in assay [5]; 1.56 µg/mL in [6]. Moreover, the minimum inhibitory concentration (MIC) is 0.78 µg/mL in assay [7], 3.1 µg/mL in [8], 6.2 µg/mL in assay [9] and 1.5 µg/mL in assay [10]. In assay [11], the result was inactive. Further, the CD50 was determined as 100 mg/kg in [12] and 6.25 mg/kg in [13].
